Measurements gathered from unrelated publications.
Each line is one published result; the experiments were not run side by side.
Target: NT-3 growth factor receptor (NTRK3, Homo sapiens, UniProt Q16288)
Observed: enzyme activity
Mode: inhibitor

COc1cc2ncnc(Nc3ccc(Oc4ccccc4)c(C)c3C)c2cc1OC — inhibition (1 µM): 3%
CN1CC(Oc2cnc(C#N)cc2-c2ccn3nc(NC(=O)C4CC4)cc3c2)C1 — inhibition (1 µM): 51%
CCCS(=O)(=O)Nc1ccc(F)c(C(=O)c2c[nH]c3ncc(-c4ccc(Cl)cc4)cc23)c1F — inhibition (1 µM): < 10%
COc1cc2ncnc(Nc3ccc(Oc4ccccc4)cc3C)c2cc1OC — inhibition (1 µM): 13%
O=C(Cc1ccc(C(F)(F)F)cc1)Nc1cccc(C(=O)Nc2ccc3[nH]ncc3c2)c1 — inhibition (FRET; 1 µM): 21.9%
CCOc1cc(-c2nncn2C)ccc1Nc1ncc2cc(C)nc(NCC(C)(C)C)c2n1 — inhibition (FRET; 1 µM): < 15%
O=C(Nc1ccc(Br)cc1)Nc1cccc(C(=O)Nc2ccc3[nH]ncc3c2)c1 — inhibition (FRET; 1 µM): 13.7%
CNC(=O)c1cc2c(Oc3ccc(NC(=O)C4(C(=O)Nc5ccc(F)cc5)CC4)cc3)ccnc2cc1OC — inhibition (radiometric; 1 µM): 79%
CC/C(=N\NC(=O)NCc1cccc(O)c1)c1ccc(O)c(C)c1O — inhibition (0.1 µM): 0.4%
O=C(Nc1ccc2[nH]ncc2c1)c1cccc(NC(=O)c2cc(C(F)(F)F)ccc2F)c1 — inhibition (FRET; 1 µM): 12.1%
